Laboratory results from ChEMBL document CHEMBL5584271, “Synthesis and Biological Analysis of Iso-dimethyltryptamines in a Model of Light-Induced Retinal Degeneration” (2024).
Active and inactive are the calls of the source. The rule behind the calls is not given here.

Tests used:
Mus musculus [1] = assay: (§1) Protection against light-induced retinal degeneration in dark-adaptated BALB/c albino mouse assessed as reduction in ERG a- and b-wave amplitude deterioration at 10 mg/kg, ip dosed preincubated with compound for 15 to 30 mins of mydriasis followed by exposure to bright light at 15kLux for 30 mins by electroretinography analysis relative to control; type: functional; set-up: scale not given: the % may be the effect or the level left; settings: time 45-60 min
Summary of the method: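 BALB/c albino mice aged 5–8 weeks, dark-adapted overnight. Dosed 10 mg/kg ip in 25% DMSO/75% saline 30 min before light. Pupils dilated with metaoxedrin (20 mg/mL) plus tropicamide (4 mg/mL) at 30 and 15 min prior. Exposed to 15 kLux white light for 30 min, freely moving. ERG a- and b-wave amplitudes recorded one week later at 10 cd·s/m2 stimulus. Compared with vehicle; mean ± SEM.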

Mus musculus [2] = assay: as §1, with “ONL thinning” for “ERG a- and b-wave amplitude deterioration”; type: functional; set-up: scale not given: the % may be the effect or the level left; settings: time 45-60 min
Summary of the method: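 Same LIRD protocol in BALB/c mice aged 5–8 weeks: 10 mg/kg ip in 25% DMSO/saline 30 min before 30 min of 15 kLux white light, with mydriatics given beforehand. OCT imaging one week later, centred on the optic nerve head. ONL thickness measured 500 μm from the ONH border and averaged over four quadrants. Compared with vehicle; Welch's ANOVA with Dunnett's T3.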

Mus musculus [3] = assay: as §1, with “analysis” for “analysis relative to control”; type: functional, organism-based; settings: time 45-60 min
Summary of the method: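 BALB/c albino mice (5–8 weeks) were dark-adapted overnight and given 10 mg/kg ip in 25% DMSO/75% saline 30 min before light. Pupils were dilated with metaoxedrine (20 mg/mL) plus tropicamide (4 mg/mL) at 30 and 15 min prior. Freely moving mice received 30 min of 15 kLux white light. ERG a- and b-wave amplitudes were recorded one week later (10 cd·s/m2 stimulus). Analysis used Welch's ANOVA with Dunnett's T3 post hoc tests.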

Mus musculus [4] = assay: Protection against light-induced retinal degeneration in dark-adaptated BALB/c albino mouse assessed as reduction in ONL thinning at 10 mg/kg, ip dosed preincubated with compound for 15 to 30 mins of mydriasis followed by exposure to bright light at 15kLux for 30 mins by […]; type: functional, organism-based; settings: time 45-60 min
Summary of the method: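 Dark-adapted BALB/c albino mice (5–8 weeks) were dosed ip at 10 mg/kg (vehicle 25% DMSO/75% saline) 30 min before 30 min of 15 kLux white light. Pupils were dilated with metaoxedrine/tropicamide at 30 and 15 min prior. One week later, OCT centred on the optic nerve head measured ONL thickness 500 μm from the ONH border, averaged over four quadrants. Analysis used Welch's ANOVA with Dunnett's T3 tests.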

[5] = molecular target: T1, 5-hydroxytryptamine receptor 2C (Homo sapiens) (UniProt P28335); assay: Binding affinity to 5-HT2C (unknown origin)
T1 sequence (whole entry): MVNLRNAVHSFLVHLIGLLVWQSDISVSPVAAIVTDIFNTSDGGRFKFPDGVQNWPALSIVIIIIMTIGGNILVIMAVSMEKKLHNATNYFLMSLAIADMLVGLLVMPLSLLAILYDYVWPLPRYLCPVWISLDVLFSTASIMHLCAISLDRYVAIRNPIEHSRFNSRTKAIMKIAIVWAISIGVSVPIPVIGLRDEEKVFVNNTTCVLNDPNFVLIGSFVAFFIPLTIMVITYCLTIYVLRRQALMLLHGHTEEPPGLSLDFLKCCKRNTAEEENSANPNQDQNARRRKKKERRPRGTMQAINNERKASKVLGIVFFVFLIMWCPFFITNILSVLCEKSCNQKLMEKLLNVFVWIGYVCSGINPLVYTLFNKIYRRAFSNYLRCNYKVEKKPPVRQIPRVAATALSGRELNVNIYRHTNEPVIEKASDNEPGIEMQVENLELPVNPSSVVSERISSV

[6] = molecular target: 5-hydroxytryptamine receptor 2B (Homo sapiens) (UniProt P41595); assay: Binding affinity to 5-HT2B (unknown origin)
[7] = molecular target: 5-hydroxytryptamine receptor 2A (Homo sapiens) (UniProt P28223); assay: Binding affinity to 5-HT2A (unknown origin)
[8] = molecular target: T2, 5-hydroxytryptamine receptor 1A (Homo sapiens) (UniProt P08908); assay: Binding affinity to 5-HT1A (unknown origin)
T2 sequence (whole entry): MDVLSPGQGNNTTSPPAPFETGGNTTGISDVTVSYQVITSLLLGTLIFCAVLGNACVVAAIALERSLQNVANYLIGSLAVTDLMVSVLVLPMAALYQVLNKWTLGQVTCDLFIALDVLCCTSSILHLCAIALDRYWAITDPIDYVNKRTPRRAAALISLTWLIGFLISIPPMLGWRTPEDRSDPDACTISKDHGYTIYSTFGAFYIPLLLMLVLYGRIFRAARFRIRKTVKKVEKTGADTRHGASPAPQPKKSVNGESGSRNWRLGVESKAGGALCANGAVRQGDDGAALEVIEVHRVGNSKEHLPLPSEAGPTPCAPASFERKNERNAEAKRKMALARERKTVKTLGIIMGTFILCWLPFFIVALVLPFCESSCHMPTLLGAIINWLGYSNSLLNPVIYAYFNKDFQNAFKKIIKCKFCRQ

5-hydroxytryptamine receptor 2A (Homo sapiens), sequence (P28223 whole entry): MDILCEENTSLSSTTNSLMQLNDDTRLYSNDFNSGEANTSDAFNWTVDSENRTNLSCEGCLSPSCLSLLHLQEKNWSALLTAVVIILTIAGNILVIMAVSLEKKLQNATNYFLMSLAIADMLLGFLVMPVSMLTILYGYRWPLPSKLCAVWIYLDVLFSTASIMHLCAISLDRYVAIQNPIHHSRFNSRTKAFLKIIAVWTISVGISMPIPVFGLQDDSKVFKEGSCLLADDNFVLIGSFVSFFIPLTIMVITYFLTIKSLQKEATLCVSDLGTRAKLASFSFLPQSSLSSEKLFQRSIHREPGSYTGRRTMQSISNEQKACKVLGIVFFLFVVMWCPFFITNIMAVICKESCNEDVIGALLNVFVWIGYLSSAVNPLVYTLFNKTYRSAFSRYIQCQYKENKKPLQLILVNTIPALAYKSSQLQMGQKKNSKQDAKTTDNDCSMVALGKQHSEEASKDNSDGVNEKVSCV
5-hydroxytryptamine receptor 2B (Homo sapiens), sequence (P41595 whole entry): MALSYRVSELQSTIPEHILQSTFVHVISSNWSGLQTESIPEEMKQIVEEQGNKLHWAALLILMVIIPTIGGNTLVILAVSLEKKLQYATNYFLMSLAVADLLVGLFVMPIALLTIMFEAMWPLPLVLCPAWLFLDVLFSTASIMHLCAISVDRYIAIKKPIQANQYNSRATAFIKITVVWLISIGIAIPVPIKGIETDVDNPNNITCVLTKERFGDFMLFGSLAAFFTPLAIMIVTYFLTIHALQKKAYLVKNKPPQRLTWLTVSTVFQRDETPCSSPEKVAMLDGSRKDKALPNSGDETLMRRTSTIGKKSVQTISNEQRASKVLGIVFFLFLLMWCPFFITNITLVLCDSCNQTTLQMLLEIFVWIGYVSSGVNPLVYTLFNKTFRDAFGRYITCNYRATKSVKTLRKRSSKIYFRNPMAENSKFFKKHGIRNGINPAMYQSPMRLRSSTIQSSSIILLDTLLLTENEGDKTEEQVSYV

SMILES	Activity (Mus musculus [3])	Activity (Mus musculus [4])	other results
CC(C)C[C@H]1C(=O)N2CCC[C@H]2[C@]2(O)O[C@](NC(=O)[C@@H]3C=C4c5cccc6[nH]c(Br)c(c56)C[C@H]4N(C)C3)(C(C)C)C(=O)N12 [BROMOCRIPTINE]	–	–	Activity (Mus musculus [1]): 70%; Activity (Mus musculus [2]): 70%
CN1C[C@@H](CO)C=C2c3cccc4[nH]cc(c34)C[C@@H]21	inactive	inactive	–
CN1C[C@@H](CO)C=C2c3cccc4[nH]cc(c34)C[C@H]21	Active	Active	–
CN1C[C@H](CO)C=C2c3cccc4[nH]cc(c34)C[C@@H]21	inactive	inactive	–
CN(C)CCn1cc(Cc2ccccn2)c2cc(F)ccc21	inactive	inactive	–
CN1C[C@@]2(C)C[C@]23c2cccc4[nH]cc(c24)C[C@@H]13	Active	Active	–
CN(C)CCn1cc(Cc2ccccn2)c2c(Br)cccc21	Active	Active	–
CN(C)CCn1cc(Cc2ccccn2)c2ccc(F)cc21	inactive	inactive	–
CN1C[C@]2(C)C[C@@]23c2cccc4[nH]cc(c24)C[C@H]13	Active	Active	–
CCN(CC)C(=O)[C@H]1CN(C)[C@H]2Cc3c[nH]c4cccc(c34)[C@@H]1C2	inactive	inactive	Activity [5]: inactive; Activity [6]: inactive; Activity [7]: inactive; Activity [8]: inactive
CN1C[C@H](CO)C=C2c3cccc4[nH]cc(c34)C[C@H]21	Active	Active	–
